According to ChEMBL document CHEMBL1125381, “Synthesis and alpha-adrenergic activities of 2- and 4-substituted imidazoline and imidazole analogues” (J Med Chem, 1992):

Tests used:
Rattus norvegicus [1] = organism: Rattus norvegicus; assay: Percent maximal analogue response relative to phenylephrine =100%; format: functional
In short: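 Rat aorta (α1) contraction. The maximal response to each analogue is expressed as percent of the maximal response to the reference agonist phenylephrine (phenylephrine = 100%). Mean ± SEM, N = 4.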

[2] = Potency ratio is defined as IC50(medetomidine)/IC50(compound)
In short: (§1)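 Platelet-rich plasma from drug-free human volunteers (no medication for 10 days) treated with 1 mM aspirin. Inhibitors added at various concentrations 1 min before epinephrine. Read-out is primary-wave aggregation. […] Potency ratio = IC50 of medetomidine / IC50 of analogue.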

[3] = Potency ratio is defined as EC50 (medetomidine) / EC50 (compound)
[4] = target: T1, Adrenergic receptor alpha-2 (Homo sapiens, UniProt P08913+P18825+P18089); assay: Compound was evaluated for Adrenergic activity against Alpha-2 adrenergic receptor in human platelets; in short: as §1
T1 sequence (P08913 whole entry): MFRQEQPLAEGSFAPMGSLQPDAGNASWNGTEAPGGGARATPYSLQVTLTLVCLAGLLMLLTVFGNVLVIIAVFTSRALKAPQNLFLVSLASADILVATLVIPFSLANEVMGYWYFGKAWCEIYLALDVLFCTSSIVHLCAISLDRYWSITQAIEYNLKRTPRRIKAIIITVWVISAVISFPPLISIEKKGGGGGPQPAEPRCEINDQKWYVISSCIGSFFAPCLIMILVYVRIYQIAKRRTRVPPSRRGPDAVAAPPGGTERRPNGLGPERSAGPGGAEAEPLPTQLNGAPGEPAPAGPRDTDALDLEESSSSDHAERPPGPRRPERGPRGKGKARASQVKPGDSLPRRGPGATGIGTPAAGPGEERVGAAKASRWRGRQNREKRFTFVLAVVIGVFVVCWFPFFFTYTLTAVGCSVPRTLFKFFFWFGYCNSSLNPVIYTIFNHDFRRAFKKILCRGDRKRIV
T1 sequence (P18825 whole entry): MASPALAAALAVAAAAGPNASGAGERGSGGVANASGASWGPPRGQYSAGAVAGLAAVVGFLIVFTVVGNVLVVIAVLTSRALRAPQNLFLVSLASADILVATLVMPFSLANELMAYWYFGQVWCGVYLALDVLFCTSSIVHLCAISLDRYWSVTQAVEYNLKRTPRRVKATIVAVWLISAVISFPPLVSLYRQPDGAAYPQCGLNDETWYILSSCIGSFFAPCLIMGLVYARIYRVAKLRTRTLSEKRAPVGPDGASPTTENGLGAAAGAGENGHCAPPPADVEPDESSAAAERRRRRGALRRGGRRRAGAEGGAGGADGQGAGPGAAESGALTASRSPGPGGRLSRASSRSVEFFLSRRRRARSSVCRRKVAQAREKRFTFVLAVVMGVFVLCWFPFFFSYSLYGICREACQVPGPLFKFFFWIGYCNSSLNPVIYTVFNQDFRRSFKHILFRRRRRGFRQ
T1 sequence (P18089 whole entry): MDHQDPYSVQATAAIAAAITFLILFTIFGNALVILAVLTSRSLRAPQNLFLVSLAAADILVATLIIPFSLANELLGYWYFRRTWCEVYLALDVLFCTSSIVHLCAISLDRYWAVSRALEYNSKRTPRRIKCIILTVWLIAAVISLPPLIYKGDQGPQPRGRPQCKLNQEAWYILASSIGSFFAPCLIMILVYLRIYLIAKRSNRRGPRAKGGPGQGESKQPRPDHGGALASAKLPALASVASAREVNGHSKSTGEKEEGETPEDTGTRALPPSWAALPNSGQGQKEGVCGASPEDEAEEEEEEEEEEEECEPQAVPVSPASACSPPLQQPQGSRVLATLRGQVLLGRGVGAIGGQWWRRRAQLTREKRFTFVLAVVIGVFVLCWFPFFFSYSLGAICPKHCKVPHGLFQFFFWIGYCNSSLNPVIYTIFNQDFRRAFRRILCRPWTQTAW

Rattus norvegicus [5] = organism: Rattus norvegicus; assay: Molar concentration of analogue which shifts concentration curve of phenylephrine to the right by 2-fold (0.3 log units); format: functional
In short: (§2)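 Rat aorta (α1) antagonism. KB is the molar analogue concentration that shifts the phenylephrine concentration-response curve 2-fold (0.3 log units) to the right. Derived by computerized analysis of the concentration-response data.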

[6] = target: T2, Adrenergic receptor alpha-1 (Rattus norvegicus, UniProt P15823+P23944+P43140); assay: Compound was evaluated for Adrenergic activity against Alpha-1 adrenergic receptor from rat aorta
T2 sequence (P15823 whole entry): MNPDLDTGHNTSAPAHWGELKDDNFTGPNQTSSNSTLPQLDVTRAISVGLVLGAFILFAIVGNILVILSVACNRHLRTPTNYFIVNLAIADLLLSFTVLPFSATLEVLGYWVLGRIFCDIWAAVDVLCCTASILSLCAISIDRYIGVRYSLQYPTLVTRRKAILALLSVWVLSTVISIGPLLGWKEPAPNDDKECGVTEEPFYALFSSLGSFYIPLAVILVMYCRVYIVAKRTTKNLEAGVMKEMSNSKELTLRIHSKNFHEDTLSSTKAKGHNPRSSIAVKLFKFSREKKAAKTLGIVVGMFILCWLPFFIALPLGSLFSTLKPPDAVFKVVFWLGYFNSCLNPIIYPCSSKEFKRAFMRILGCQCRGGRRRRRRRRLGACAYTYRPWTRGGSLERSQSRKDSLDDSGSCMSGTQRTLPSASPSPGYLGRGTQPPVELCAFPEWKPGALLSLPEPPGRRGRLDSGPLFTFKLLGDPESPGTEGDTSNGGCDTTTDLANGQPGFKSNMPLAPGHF
T2 sequence (P23944 whole entry): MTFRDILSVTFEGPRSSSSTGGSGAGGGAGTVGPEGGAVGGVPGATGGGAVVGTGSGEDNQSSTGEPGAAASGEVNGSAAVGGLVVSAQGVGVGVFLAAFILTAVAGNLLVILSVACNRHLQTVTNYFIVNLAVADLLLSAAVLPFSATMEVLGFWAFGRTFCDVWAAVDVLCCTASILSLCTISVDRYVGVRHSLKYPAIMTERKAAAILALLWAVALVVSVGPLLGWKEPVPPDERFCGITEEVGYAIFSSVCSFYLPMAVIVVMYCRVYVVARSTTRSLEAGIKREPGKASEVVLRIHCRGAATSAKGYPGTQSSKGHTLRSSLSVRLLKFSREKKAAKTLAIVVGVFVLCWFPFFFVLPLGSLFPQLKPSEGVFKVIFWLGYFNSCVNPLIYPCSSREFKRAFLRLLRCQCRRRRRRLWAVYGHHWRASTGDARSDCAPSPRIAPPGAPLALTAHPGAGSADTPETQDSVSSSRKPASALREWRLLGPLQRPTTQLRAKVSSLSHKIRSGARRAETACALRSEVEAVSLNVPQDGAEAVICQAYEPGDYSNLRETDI
T2 sequence (P43140 whole entry): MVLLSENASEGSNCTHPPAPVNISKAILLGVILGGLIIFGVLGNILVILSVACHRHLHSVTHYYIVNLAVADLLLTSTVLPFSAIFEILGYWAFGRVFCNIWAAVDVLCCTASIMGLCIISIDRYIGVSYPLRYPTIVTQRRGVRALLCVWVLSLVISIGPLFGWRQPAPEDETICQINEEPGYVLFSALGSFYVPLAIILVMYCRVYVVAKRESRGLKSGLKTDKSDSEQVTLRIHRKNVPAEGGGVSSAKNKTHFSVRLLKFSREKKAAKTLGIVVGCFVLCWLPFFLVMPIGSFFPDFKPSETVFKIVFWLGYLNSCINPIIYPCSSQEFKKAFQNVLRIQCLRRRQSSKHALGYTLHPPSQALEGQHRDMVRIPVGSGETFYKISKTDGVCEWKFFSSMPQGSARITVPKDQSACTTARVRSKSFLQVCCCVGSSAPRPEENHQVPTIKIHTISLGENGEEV

[7] = target: T1, Adrenergic receptor alpha-2; assay: Compound was tested for Adrenergic activity against Alpha-2 adrenergic receptor from rat aorta; format: tissue-based
[8] = target: Adrenergic receptor alpha-1 (Rattus norvegicus) (UniProt P15823+P23944+P43140); assay: Molar concentration towards Alpha-1 adrenergic receptor which shifts concentration curve of phenylephrine to the right by 2-fold (0.3 log units); in short: as §2

Structure (SMILES) | Max (Rattus norvegicus [1]) [%] | Potency ratio [2] | Potency ratio [3] | IC50 [4] [nM] | KB (Rattus norvegicus [5]) [µM] | EC50 [6] [nM] | IC50 [7] [nM] | Kb [8] [nM]
Cl.c1ccc2c(CC3=NCCN3)cccc2c1 [NAPHAZOLINE HYDROCHLORIDE] | 68 | – | – | – | – | – | – | –
CC(c1ncc[nH]1)c1cccc2ccccc12.Cl (stereo not given) | 40 | 0.013 | 0.04 | 0.26 | – | – | – | –
CC(C1=NCCN1)c1ccc2ccccc2c1.Cl (stereo not given) | – | 0.21 | – | 0.016 | 0.26 | – | – | –
CC(c1ccc2ccccc2c1)c1ncc[nH]1.O=C(O)C(=O)O (stereo not given) | – | 0.0054 | – | 0.61 | 1.5e-06 | – | – | –
Cl.c1ccc2c(Cc3ncc[nH]3)cccc2c1 | 56 | 0.097 | 1.6 | 0.034 | – | 200 | – | –
CC(C1=NCCN1)c1cccc2ccccc12.Cl (stereo not given) | 62 | 0.24 | 0.57 | 0.014 | – | – | – | –
Cc1cccc(C(C)c2c[nH]cn2)c1C.Cl (stereo not given) [MEDETOMIDINE HYDROCHLORIDE] | 42 | – | – | – | – | 310 | – | –
CC(c1c[nH]cn1)c1cccc2ccccc12.Cl (stereo not given) | 27 | 0.97 | 1.6 | – | – | 200 | 0.0034 | –
CC(c1ccc2ccccc2c1)c1c[nH]cn1.Cl (stereo not given) | – | 0.028 | – | 0.12 | – | – | – | 68
